Reference: ChEMBL document CHEMBL1138290 (J Med Chem, 2007)

How the values were obtained:
[1] = Cell cycle arrest in KB/HeLa cells assessed as accumulation at G2M phase at 31.6 nM after 24 hrs by flow cytometric analysis; type: functional, cell-based; settings: Homo sapiens
Procedure, shortened: (§1)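 Subconfluent KB/HeLa cells exposed to a range of compound concentrations for 24 h. Cell cycle phase distribution determined by flow cytometry. Experiments run at least in duplicate (n = 2).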

[2] = tested on: L1210; test: Antiproliferative activity against mouse vincristine-resistant L1210 cells after 48 hrs by XTT assay; type: functional, cell-based; settings: L1210, 48 h
Procedure, shortened: (§2)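 XTT proliferation assay with 48 h incubation with test compound. Each experiment run at least in duplicate (n = 2). IC50 calculated by nonlinear regression of dose-response curves.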

[3] = Cell cycle arrest in KB/HeLa cells assessed as accumulation at S phase at 1 nM after 24 hrs by flow cytometric analysis; type: functional, cell-based; settings: Homo sapiens; procedure, shortened: as §1
[4] = Cell cycle arrest in KB/HeLa cells assessed as accumulation at G1 phase at 3.16 nM after 24 hrs by flow cytometric analysis; type: functional, cell-based; settings: Homo sapiens; procedure, shortened: as §1
[5] = Cell cycle arrest in KB/HeLa cells assessed as accumulation at G2/M phase after 24 hrs by flow cytometric analysis; type: functional, cell-based; settings: Homo sapiens; procedure, shortened: as §1
[6] = Cell cycle arrest in KB/HeLa cells assessed as accumulation at S phase at 1000 nM after 24 hrs by flow cytometric analysis; type: functional, cell-based; settings: Homo sapiens; procedure, shortened: as §1
[7] = Cell cycle arrest in KB/HeLa cells assessed as accumulation at G2M phase at 1 nM after 24 hrs by flow cytometric analysis; type: functional, cell-based; settings: Homo sapiens; procedure, shortened: as §1
[8] = Cell cycle arrest in KB/HeLa cells assessed as accumulation at G2M phase at 316 nM after 24 hrs by flow cytometric analysis; type: functional, cell-based; settings: Homo sapiens; procedure, shortened: as §1
[9] = Cell cycle arrest in KB/HeLa cells assessed as accumulation at S phase at 0.1 nM after 24 hrs by flow cytometric analysis; type: functional, cell-based; settings: Homo sapiens; procedure, shortened: as §1
[10] = tested on: RKO; test: Cytotoxicity against human RKO cells with ectopic-inducible expression of p27kip1 after 48 hrs by XTT assay; type: functional, cell-based; procedure, shortened: as §2
[11] = Cell cycle arrest in KB/HeLa cells assessed as accumulation at S phase at 316 nM after 24 hrs by flow cytometric analysis; type: functional, cell-based; settings: Homo sapiens; procedure, shortened: as §1
[12] = tested on: P388; test: Antiproliferative activity against mouse adriamycin-resistant P388 cells after 48 hrs by XTT assay; type: functional, cell-based; settings: P388, 48 h; procedure, shortened: as §2
[13] = Antiproliferative activity against rat multidrug-resistant L12 cells after 48 hrs by XTT assay; type: functional, cell-based; settings: L1.2, 48 h; procedure, shortened: as §2
[14] = tested on: NCI-H460; test: Cytotoxicity against human NCI-H460 cells after 48 hrs by XTT assay; type: functional, cell-based; settings: NCI-H460, 48 h; procedure, shortened: as §2
[15] = Cell cycle arrest in KB/HeLa cells assessed as accumulation at G1 phase at 0.1 nM after 24 hrs by flow cytometric analysis; type: functional, cell-based; settings: Homo sapiens; procedure, shortened: as §1
[16] = tested on: L1210; test: Antiproliferative activity against mouse L1210 cells after 48 hrs by XTT assay; type: functional, cell-based; settings: L1210, 48 h; procedure, shortened: as §2
[17] = Cell cycle arrest in KB/HeLa cells assessed as accumulation at G2M phase at 0.3 nM after 24 hrs by flow cytometric analysis; type: functional, cell-based; settings: Homo sapiens; procedure, shortened: as §1
[18] = tested on: SK-OV-3; test: Cytotoxicity against human SKOV3 cells after 48 hrs by XTT assay; type: functional, cell-based; settings: SK-OV-3, 48 h; procedure, shortened: as §2
[19] = Antiproliferative activity against rat L12 cells after 48 hrs by XTT assay; type: functional, cell-based
[20] = Cell cycle arrest in KB/HeLa cells assessed as accumulation at S phase at 100 nM after 24 hrs by flow cytometric analysis; type: functional, cell-based; settings: Homo sapiens; procedure, shortened: as §1
[21] = Cell cycle arrest in KB/HeLa cells assessed as accumulation at G1 phase at 1 nM after 24 hrs by flow cytometric analysis; type: functional, cell-based; settings: Homo sapiens; procedure, shortened: as §1
[22] = Cell cycle arrest in KB/HeLa cells assessed as accumulation at S phase at 0.3 nM after 24 hrs by flow cytometric analysis; type: functional, cell-based; settings: Homo sapiens; procedure, shortened: as §1
[23] = molecular target: Tubulin (Sus scrofa, UniProt P02554+P02550); test: Inhibition of porcine brain tubulin polymerization
[24] = Cell cycle arrest in KB/HeLa cells assessed as accumulation at G1 phase at 100 nM after 24 hrs by flow cytometric analysis; type: functional, cell-based; settings: Homo sapiens; procedure, shortened: as §1
[25] = Cell cycle arrest in KB/HeLa cells assessed as accumulation at S phase at 3.16 nM after 24 hrs by flow cytometric analysis; type: functional, cell-based; settings: Homo sapiens; procedure, shortened: as §1
[26] = Cell cycle arrest in KB/HeLa cells assessed as accumulation at G1 phase at 31.6 nM after 24 hrs by flow cytometric analysis; type: functional, cell-based; settings: Homo sapiens; procedure, shortened: as §1
[27] = Cell cycle arrest in KB/HeLa cells assessed as accumulation at G2M phase at 0.1 nM after 24 hrs by flow cytometric analysis; type: functional, cell-based; settings: Homo sapiens; procedure, shortened: as §1
[28] = Cell cycle arrest in KB/HeLa cells assessed as accumulation at G2M phase at 3.16 nM after 24 hrs by flow cytometric analysis; type: functional, cell-based; settings: Homo sapiens
[29] = Cell cycle arrest in KB/HeLa cells assessed as accumulation at S phase at 10 nM after 24 hrs by flow cytometric analysis; type: functional, cell-based; settings: Homo sapiens; procedure, shortened: as §1
[30] = tested on: RKO; test: Cytotoxicity against human RKO cells after 48 hrs by XTT assay; type: functional, cell-based; procedure, shortened: as §2
[31] = Cell cycle arrest in KB/HeLa cells assessed as accumulation at G1 phase at 0.3 nM after 24 hrs by flow cytometric analysis; type: functional, cell-based; settings: Homo sapiens; procedure, shortened: as §1
[32] = Cell cycle arrest in KB/HeLa cells assessed as accumulation at G1 phase at 316 nM after 24 hrs by flow cytometric analysis; type: functional, cell-based; settings: Homo sapiens; procedure, shortened: as §1
[33] = tested on: SF-268; test: Cytotoxicity against human SF268 cells after 48 hrs by XTT assay; type: functional, cell-based; settings: SF-268, 48 h; procedure, shortened: as §2
[34] = Cell cycle arrest in KB/HeLa cells assessed as accumulation at G2M phase at 100 nM after 24 hrs by flow cytometric analysis; type: functional, cell-based; settings: Homo sapiens; procedure, shortened: as §1
[35] = Cell cycle arrest in KB/HeLa cells assessed as accumulation at S phase at 31.6 nM after 24 hrs by flow cytometric analysis; type: functional, cell-based; settings: Homo sapiens; procedure, shortened: as §1
[36] = Cell cycle arrest in KB/HeLa cells assessed as accumulation at G1 phase at 1000 nM after 24 hrs by flow cytometric analysis; type: functional, cell-based; settings: Homo sapiens; procedure, shortened: as §1
[37] = Cell cycle arrest in KB/HeLa cells assessed as accumulation at G2M phase at 1000 nM after 24 hrs by flow cytometric analysis; type: functional, cell-based; settings: Homo sapiens; procedure, shortened: as §1
[38] = tested on: K562; test: Antiproliferative activity against human K562 cells after 48 hrs; type: functional, cell-based; settings: K562, 48 h
Procedure, shortened: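 Growth of K562 cells measured by counting cells with a hemocytometer after 48 h (2 days) of drug treatment. IC50 is the mean of at least three independent determinations.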

[39] = molecular target: Tubulin; test: Displacement of [3H]colchicine from biotinylated tubulin by scintillation proximity assay; type: protein-complex assay, Homo sapiens
[40] = Cytotoxicity against human KB/HeLa cells after 48 hrs by XTT assay; type: functional, cell-based; procedure, shortened: as §2
[41] = Cell cycle arrest in KB/HeLa cells assessed as accumulation at G2M phase at 10 nM after 24 hrs by flow cytometric analysis; type: functional, cell-based; settings: Homo sapiens; procedure, shortened: as §1
[42] = tested on: P388; test: Antiproliferative activity against mouse P388 cells after 48 hrs by XTT assay; type: functional, cell-based; settings: P388, 48 h; procedure, shortened: as §2
[43] = Cell cycle arrest in KB/HeLa cells assessed as accumulation at G1 phase at 10 nM after 24 hrs by flow cytometric analysis; type: functional, cell-based; settings: Homo sapiens; procedure, shortened: as §1

- IC50 [2]: 460 nM
- EC50 [5]: 135 nM
- IC50 [12]: 270 nM
- IC50 [16]: 540 nM
- IC50 [23]: 1.2 µM
- IC50 [38]: 90 nM
- IC50 [39]: 560 nM
- IC50 [42]: 380 nM
Compound: COc1ccc(S(=O)(=O)Oc2c3ccccc3cc3ccccc23)cc1
- Activity [1]: 11.4%
- Activity [3]: 26.2%
- Activity [4]: 62.7%
- Activity [6]: 8.4%
- Activity [7]: 11.7%
- Activity [8]: 94.4%
- Activity [9]: 26.7%
- IC50 [10]: > 9 µM
- Activity [11]: 4.8%
- IC50 [13]: 360 nM
- IC50 [14]: 640 nM
- Activity [15]: 61.4%
- Activity [17]: 12.4%
- IC50 [18]: 250 nM
- IC50 [19]: 440 nM
- Activity [20]: 31%
- Activity [21]: 62.1%
- Activity [22]: 26%
- Activity [24]: 56.4%
- Activity [25]: 26%
- Activity [26]: 61.8%
- Activity [27]: 11.9%
- Activity [28]: 11.4%
- Activity [29]: 25.5%
- IC50 [30]: 280 nM
- Activity [31]: 61.6%
- Activity [32]: 0.8%
- IC50 [33]: 340 nM
- Activity [34]: 12.6%
- Activity [35]: 26.8%
- Activity [36]: 1.1%
- Activity [37]: 90.5%
- IC50 [40]: 370 nM
- Activity [41]: 12.6%
- Activity [43]: 61.8%
